Laboratory results published in ChEMBL document CHEMBL1151267, “Nematicidal epipolysulfanyldioxopiperazines from Gliocladium roseum” (2005).
In brackets after ≈: the same amount, converted by molar mass.

Legend:
Assay type in all cases: functional
Settings in all cases: read-out: ED50 (the source's name)
[1] = test system: Bursaphelenchus xylophilus; assay: Antinematodal activity against Bursaphelenchus xylophilus after 24 hrs by microscopy
Procedure, shortened: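 B. xylophilus were grown on PDB agar carrying Botrytis cinerea, kept at room temperature and subcultured before the assay. They were diluted in physiological saline to 20-25 worms per 48 μL and dispensed into three wells per treatment. 2 μL of 50% DMSO, with or without compound, was added. Plates were covered and held in a humid chamber. Dead worms were counted microscopically at 24 h.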

Caenorhabditis elegans = assay: Antinematodal activity against Caenorhabditis elegans after 24 hrs by microscopy
Procedure, shortened: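 C. elegans were grown on NG agar carrying an E. coli strain, kept at room temperature and subcultured before the assay. Worms in physiological saline were diluted to 20-25 per 48 μL, with three wells per treatment. Each well received 2 μL of 50% DMSO or 50% DMSO containing compound. Plates were covered in a humid chamber, and dead worms were counted by microscopy after 24 h.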

Panagrellus redivivus = assay: Antinematodal activity against Panagrellus redivivus after 24 hrs by microscopy
Procedure, shortened: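 P. redivivus were kept in aseptic liquid Basal Heme medium at room temperature and subcultured before testing. Worms were suspended in physiological saline and diluted to 20-25 per 48 μL aliquot, with triplicate wells per treatment. 2 μL of 50% DMSO, alone or with compound, was added. Plates were covered and humidified, and mortality was scored microscopically at 24 h.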

Row | Compound | EC50 [1] [µg/mL] | EC50 (Caenorhabditis elegans) [µg/mL] | EC50 (Panagrellus redivivus) [µg/mL]
1 | CN1C(=O)[C@@]23C[C@]4([C@@]56c7ccccc7N[C@@H]5N5C(=O)[C@@]7(C)SS[C@]5(C(=O)N7C)[C@H]6O)c5ccccc5N[C@@H]4N2C(=O)[C@]1(C)SS3 | > 400 | 10 (≈ 14.7 µM) | 40 (≈ 58.7 µM)
2 | CN1C(=O)[C@]23SSS[C@]1(C)C(=O)N2[C@H]1Nc2ccccc2[C@@]1(c1c[nH]c2ccccc12)[C@@H]3O [GLIOCLADINE D] | > 400 | 200 (≈ 403 µM) | 250 (≈ 503 µM)
3 | CC[C@@]12SS[C@]3(C(=O)N1C)[C@@H](O)[C@]1([C@@]45c6ccccc6N[C@@H]4N4C(=O)[C@@]6(C)SS[C@]4(C(=O)N6C)[C@H]5O)c4ccccc4N[C@@H]1N3C2=O | > 400 | 50 (≈ 70.3 µM) | 80 (≈ 113 µM)
4 | CN1C(=O)[C@]23SS[C@]1(C)C(=O)N2[C@H]1Nc2ccccc2[C@@]1(c1c[nH]c2ccccc12)[C@@H]3O [GLIOCLADINE C] | > 400 | 200 (≈ 431 µM) | 250 (≈ 538 µM)
5 | CN1C(=O)[C@]23SSSS[C@]1(C)C(=O)N2[C@H]1Nc2ccccc2[C@@]1(c1c[nH]c2ccccc12)[C@@H]3O [GLIOCLADINE E] | > 400 | 200 (≈ 378 µM) | 250 (≈ 473 µM)
6 | CN1C(=O)[C@]23SSS[C@]1(C)C(=O)N2[C@H]1Nc2ccccc2[C@@]1([C@@]12c4ccccc4N[C@@H]1N1C(=O)[C@@]4(C)SS[C@]1(C(=O)N4C)[C@H]2O)[C@@H]3O [GLIOCLADINE A] | > 400 | 25 (≈ 34.3 µM) | 50 (≈ 68.6 µM)
7 | CN1C(=O)C23SSSS[C@]1(C)C(=O)N2[C@H]1Nc2ccccc2[C@@]1([C@@]12c4ccccc4N[C@@H]1N1C(=O)[C@@]4(C)SS[C@]1(C(=O)N4C)[C@H]2O)[C@@H]3O [GLIOCLADINE B] | > 400 | 30 (≈ 39.4 µM) | 25 (≈ 32.9 µM)
8 | CN1C(=O)[C@]23SS[C@@]1(C)C(=O)N2[C@H]1Nc2ccccc2[C@@]1([C@@]12c4ccccc4N[C@@H]1N1C(=O)[C@@]4(C)SS[C@]1(C(=O)N4C)[C@H]2O)[C@@H]3O [VERTICILLIN A] | > 400 | 30 (≈ 43.1 µM) | 80 (≈ 115 µM)
